The values that follow come from PubChem BioAssay AID493081 (Broad Institute, 2011).

SMILES strings stand for the structures. Calls of active or inactive are those of the source.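 How the source made its calls: active means fitted half-maximal dose of growth inhibition at or below ten times the top valid tested dose; inconclusive means flat fit with moderate inhibition, or poor fit quality; inactive means the rest.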

For orientation: AC50 means the concentration at which the activity in the assay is half-maximal.

System in the first experiment: not listed separately
The experiment can be described thus: Candida CaCi-2 inhibitors alongside fluconazole – CaCi-2 isolate, dry powder retest, no file, confirmation (AID 493081). The following applies: C. albicans CaCi-2 + fluconazole, Alamar Blue, 48 h; at 12 µM (top of the series). Summed up: (§1)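 Schedule – 48 h at 37 °C, then 2 h dye step · Assay system – Candida albicans clinical isolate CaCi-2, fluconazole-resistant strain · Detection – Alamar Blue fluorescence, excitation 544 nm, emission 590 nm · Reagent – fluconazole at 8 µg/mL throughout the growth period · Read-out – fungal growth from fluorescence, lower signal meaning growth inhibition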
A general note: The colour change of resazurin is a common sign of viable cells or microbes.
For `FC(F)(F)c1ccc(-c2n[nH]c3ccccc23)cc1`, the activity change, negative = growth inhibition is -27.3% (inactive).

As for `COC(=O)Cn1nc(-c2ccccc2)c2cccc(C(F)(F)F)c21`, the activity change, negative = growth inhibition is 1.65% (inactive).

With `COC(=O)CCCn1nc(-c2ccccc2)c2ccccc21`, the activity change, negative = growth inhibition is -23.8% (inactive).

`O=C(O)Cn1nc(-c2ccccc2)c2ccccc21`: the activity change, negative = growth inhibition is -9.2% (inactive).

For `O=C1OCCC1n1nc(-c2ccccc2)c2ccccc21` (stereo not given), the activity change, negative = growth inhibition is -11.6% (inactive).

Take `COc1ccc(-c2n[nH]c3ccccc23)cc1`: the activity change, negative = growth inhibition was -24.1% (inactive).

`CCC(=O)Cn1nc(-c2ccccc2)c2ccccc21`: the activity change, negative = growth inhibition is -16.1% (inactive).

For `COC(=O)C(C)(C)n1nc(-c2ccccc2)c2ccccc21`, the activity change, negative = growth inhibition is -6.64% (inactive).

For the compound `O=C(Cn1c2ccccc2c2ccncc21)N1CCCCC1`, the activity change, negative = growth inhibition was -31.9% (inactive).

Turning to `O=C(Cn1nc(-c2ccccc2)c2ccccc21)OC1CCC1`, the activity change, negative = growth inhibition is -23.5% (inactive).

Consider `CCCCn1nc(-c2ccccc2)c2ccccc21`, for which the activity change, negative = growth inhibition was 19.1% (inactive).

Turning to `COC(=O)Cn1nc(-c2ccccc2)c2ccc(C(F)(F)F)cc21`, the activity change, negative = growth inhibition is -26.8% (inactive).

The test system of another experiment is C. albicans CaCi-2 (fluconazole-resistant clinical isolate) + fluconazole, Alamar Blue, 48 h. The description is as above.
Conditions: not given
The method in brief:
as §1
As for `CCN(CC)C(=O)Cn1c2ccccc2c2nc3n(c(=O)c21)CCS3`, the AC50 was 7430 nM.

Consider `COC(=O)Cn1nc(-c2ccccc2C)c2ccccc21`, for which the AC50 was 6140 nM.

On to `O=C(Cn1c2ccccc2c2nc3n(c(=O)c21)CCS3)N1CCOCC1`, for which the AC50 is 1610 nM.

Consider `O=C(Cn1c2ccccc2c2nc3n(c(=O)c21)CCS3)N1CCCC1`, for which the AC50 is 835 nM.

For the compound `COC(=O)Cn1nc(-c2cccc(F)c2)c2ccccc21`, the AC50 was 8120 nM.

Regarding `O=C(Cn1c2ccc(F)cc2c2nc3n(c(=O)c21)CCS3)N1CCCCC1`, the AC50 is 413 nM.

Turning to `O=C(Cn1c2ccc(F)cc2c2nc3n(c(=O)c21)CCS3)N1CCCC1`, the AC50 is 608 nM.

As for `CCN(CC)C(=O)Cn1c2ccc(F)cc2c2nc3n(c(=O)c21)CCS3`, the AC50 is 69 nM.

With `CC1CCN(C(=O)Cn2c3ccccc3c3nc4n(c(=O)c32)CCS4)CC1`, the AC50 is 1790 nM.

On to `COC(=O)Cn1nc(-c2ccccc2)c2ccccc21`, for which the AC50 is 1270 nM.

With `O=C(Cn1c2ccccc2c2nc3n(c(=O)c21)CCS3)N1CCCCC1`, the AC50 was 606 nM.

Regarding `O=C(Cn1c2ccc(F)cc2c2nc3n(c(=O)c21)CCS3)N1CCCCCC1`, the AC50 is 629 nM.

As to `COC(=O)Cn1nc(-c2ccc(F)cc2)c2ccccc21`, the AC50 was 8180 nM.
